Data taken from ChEMBL document CHEMBL1123109, “Alkyl esters of 3-adenin-9-yl-2-hydroxypropanoic acid: a new class of broad-spectrum antiviral agents” (1985).
≈ marks a conversion by molar mass, not a printed value.

Assays:
Type in all cases: functional
Oryctolagus cuniculus [1] = species on record: Oryctolagus cuniculus; experiment: Inhibitory effects on DNA, RNA, and Protein synthesis in rabbit kidney cells was evaluated for incorporation of [methyl-3H]dThd]; conditions: read-out: ID50 (the source's name)
Vaccinia virus = experiment: Inhibition of Vaccinia virus induced cytopathicity in PRK cells.; conditions: Orthopoxvirus vaccinia
[2] = system: Mammalian orthoreovirus 1; experiment: Inhibition of Reo virus-1 induced cytopathicity in vero cells.
Vero = experiment: Cytotoxic concentration against Vero cells.; conditions: Chlorocebus sabaeus
Outline: (§1)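 Uninfected cells were incubated with compound for the same duration as the matching antiviral assay. The minimum cytotoxic concentration is the lowest one causing a microscopically detectable change in normal cell morphology.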

[3] = system: Vesicular stomatitis virus; experiment: Inhibition of Vesicular stomatitis virus induced cytopathicity in BALB/3T3 cells.; conditions: in Mus musculus
Outline: (§2)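 Vesicular stomatitis virus was inoculated at 100 CCID50 (100× the dose infecting 50% of cells) in each cell type: human embryonic skin-muscle fibroblasts, LR-strain trisomy-21 fibroblasts, HEp-2, CV-1, BS-C-1, Balb/3T3, RK13, human kidney, HeLa and Vero. CPE was read at 1–2 days in every cell type, once complete in untreated infected controls. The MIC is the concentration giving a 50% reduction in cytopathogenicity.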

[4] = system: Vesicular stomatitis virus; experiment: Inhibition of Vesicular stomatitis virus induced cytopathicity in RK13 cells.; outline: as §2
HK [5] = experiment: Minimum inhibitory concentration which is required to reduce virus-induced cytopathogenicity by 50% against Vesicular stomatitis virus in human kidney (HK) cells; outline: as §2
[6] = system: Vesicular stomatitis virus; experiment: Inhibition of Vesicular stomatitis virus induced cytopathicity in HEp-2 cells.; outline: as §2
Human alphaherpesvirus 1 = experiment: Inhibition of HSV-1 induced cytopathicity in PRK cells.
[7] = system: Vesicular stomatitis virus; experiment: Inhibition of Vesicular stomatitis virus induced cytopathicity in Vero cells.; outline: as §2
Sindbis virus = experiment: Inhibition of Sindbis virus induced cytopathicity in vero cells.
Poliovirus 1 = experiment: Inhibition of polio virus 1 induced cytopathicity in HeLa cells.; conditions: Enterovirus C
PRK = experiment: Cytotoxic concentration against PRK cells.; conditions: Oryctolagus cuniculus; outline: as §1
Oryctolagus cuniculus [8] = species on record: Oryctolagus cuniculus; experiment: Inhibitory effects on DNA, RNA, and Protein synthesis in rabbit kidney cells was evaluated for incorporation of [4,5-3H]leucine; conditions: read-out: ID50 (the source's name)
[9] = system: Vesicular stomatitis virus; experiment: Inhibition of Vesicular stomatitis virus induced cytopathicity in PRK cells.
Measles morbillivirus = experiment: Inhibition of Measles virus induced cytopathicity in vero cells.
Human respirovirus 3 = experiment: Inhibition of parainfluenza virus-3 induced cytopathicity in vero cells.
Coxsackievirus B4 = experiment: Inhibition of Coxsackie B4 virus induced cytopathicity in HeLa cells.; conditions: Enterovirus B
[10] = system: Vesicular stomatitis virus; experiment: Inhibition of Vesicular stomatitis virus induced cytopathicity in E6SM cells.; outline: as §2
Oryctolagus cuniculus [11] = species on record: Oryctolagus cuniculus; experiment: Inhibitory effects on DNA, RNA, and Protein synthesis in rabbit kidney cells was evaluated for incorporation of [5-3H]-Urd; conditions: read-out: ID50 (the source's name)
[12] = system: Vesicular stomatitis virus; experiment: Inhibition of Vesicular stomatitis virus induced cytopathicity in HeLa cells.; outline: as §2
HeLa = experiment: Cytotoxic concentration against HeLa cells.; conditions: Homo sapiens; outline: as §1
[13] = system: Vesicular stomatitis virus; experiment: Inhibition of Vesicular stomatitis virus induced cytopathicity in BS-C-1 cells.; outline: as §2
[14] = system: Vesicular stomatitis virus; experiment: Inhibition of Vesicular stomatitis virus induced cytopathicity in CV-1 cells.; outline: as §2
[15] = system: Vesicular stomatitis virus; experiment: Inhibition of Vesicular stomatitis virus induced cytopathicity in T-21 cells.; outline: as §2
HK [16] = experiment: Minimum inhibitory concentration which is required to reduce virus-induced cytopathogenicity by 50% against Vesicular stomatitis virus in human kidney; outline: as §2
HK [17] = experiment: Minimum inhibitory concentration which is required to reduce virus-induced cytopathogenicity by 50% against Vesicular stomatitis virus in human kidney,; outline: as §2

Row | Structure (SMILES) | IC50 (Oryctolagus cuniculus [1]) [µg/mL] | MIC (Vaccinia virus) [µg/mL] | MIC [2] [µg/mL] | MCC (Vero) [µg/mL] | MIC [3] [µg/mL] | MIC [4] [µg/mL] | MIC [6] [µg/mL] | MIC (Human alphaherpesvirus 1) [µg/mL] | MIC [7] [µg/mL] | MIC (Sindbis virus) [µg/mL] | MIC (Poliovirus 1) [µg/mL] | MCC (PRK) [µg/mL] | MIC [9] [µg/mL] | MIC (Measles morbillivirus) [µg/mL] | MIC (Human respirovirus 3) [µg/mL] | MIC (Coxsackievirus B4) [µg/mL] | MIC [10] [µg/mL] | MIC [12] [µg/mL] | MCC (HeLa) [µg/mL] | MIC [13] [µg/mL] | other results
1 | COC(=O)C(O)Cn1cnc2c(N)ncnc21 (stereo not given) | > 400 | 7 (≈ 29.5 µM) | 200 (≈ 843 µM) | > 400 | 300 (≈ 1260 µM) | 1 (≈ 4.22 µM) | 3 (≈ 12.6 µM) | > 400 | > 400 | > 400 | > 400 | > 400 | 3 (≈ 12.6 µM) | 40 (≈ 169 µM) | 20 (≈ 84.3 µM) | > 400 | 30 (≈ 126 µM) | 70 (≈ 295 µM) | > 400 | 150 (≈ 632 µM) | MIC (HK [5]): > 400 µg/mL; IC50 (Oryctolagus cuniculus [8]): > 400 µg/mL; IC50 (Oryctolagus cuniculus [11]): 350 µg/mL (≈ 1480 µM)
2 | CCCCCCCCOC(=O)C(O)Cn1cnc2c(N)ncnc21 (stereo not given) |  | 7 (≈ 20.9 µM) | 7 (≈ 20.9 µM) | 200 | 100 (≈ 298 µM) | 30 (≈ 89.4 µM) | 2 (≈ 5.96 µM) | > 100 | 100 (≈ 298 µM) | 30 (≈ 89.4 µM) | > 100 | 100 | 7 (≈ 20.9 µM) | 70 (≈ 209 µM) | 15 (≈ 44.7 µM) | > 100 | 7 (≈ 20.9 µM) | 1 (≈ 2.98 µM) | 100 | > 100 | MIC [14]: > 100 µg/mL; MIC [15]: 0.5 µg/mL (≈ 1.49 µM); MIC (HK [16]): 15 µg/mL (≈ 44.7 µM)
3 | CCCCCOC(=O)C(O)Cn1cnc2c(N)ncnc21 (stereo not given) | 151 (≈ 515 µM) | 70 (≈ 239 µM) | 30 (≈ 102 µM) | 200 | > 200 | 100 (≈ 341 µM) | 2 (≈ 6.82 µM) | > 200 | 20 (≈ 68.2 µM) | 200 (≈ 682 µM) | > 400 | 200 | 10 (≈ 34.1 µM) | 70 (≈ 239 µM) | 70 (≈ 239 µM) | > 400 | 3 (≈ 10.2 µM) | 10 (≈ 34.1 µM) | > 400 | 100 (≈ 341 µM) | MIC [14]: 300 µg/mL (≈ 1020 µM); MIC [15]: 1 µg/mL (≈ 3.41 µM); MIC (HK [17]): 20 µg/mL (≈ 68.2 µM); IC50 (Oryctolagus cuniculus [8]): 215 µg/mL (≈ 733 µM); IC50 (Oryctolagus cuniculus [11]): 21 µg/mL (≈ 71.6 µM)
4 | CCCOC(=O)C(O)Cn1cnc2c(N)ncnc21 (stereo not given) | > 276 | 3 (≈ 11.3 µM) | 200 (≈ 754 µM) | > 400 | > 400 | 2 (≈ 7.54 µM) | 3 (≈ 11.3 µM) | > 100 | 150 (≈ 565 µM) | > 200 | > 400 | 100 | 1 (≈ 3.77 µM) | 100 (≈ 377 µM) | 100 (≈ 377 µM) | > 400 | 10 (≈ 37.7 µM) | 50 (≈ 188 µM) | > 400 | 300 (≈ 1130 µM) | MIC [14]: > 400 µg/mL; MIC [15]: 7 µg/mL (≈ 26.4 µM); MIC (HK [17]): 200 µg/mL (≈ 754 µM); IC50 (Oryctolagus cuniculus [8]): > 400 µg/mL; IC50 (Oryctolagus cuniculus [11]): 168 µg/mL (≈ 633 µM)
